Source: PubChem BioAssay
Hits are enriched below; roughly 6.6% of the tested compounds scored in any of these assays.
PostGolgi ctrl = inhibits growth of the yeast control strain; efflux-deficient yeast background strain, growth absorbance A615, 16 h; inhibition, % at 10 µM; 5% of 98,000 active
PostGolgi yeast = growth inhibition of a yeast mutant, post-Golgi transport screen | 0.9% of 98,000 active | post-Golgi transport phenotypic cell assay | inhibition, % at 10 µM;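 note: yeast cells grown in 1536-well plates; yeast grown about 18 h at 30C before absorbance read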
E coli WT exp = blocks growth of wild type E. coli BW25113; OD600 absorbance; growth inhibition, % at 100 µM; 0.15% of 98,000 active;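 active = growth inhibition above about 50% at one test dose, limit read from the data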;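 note: growth measured after 20 h incubation at 37 °C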
tolC growth inh = blocks growth of E. coli BW25113 tolC mutant; OD615; AID 573; growth inhibition, % at 10 µM (by protocol); 2.2% of 65,000 active;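 active = growth inhibition at or above a cutoff equal to the mean over every tested compound plus 3 SD, cut at about 60% in these data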;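 note: growth measured after 20 h incubation at 37 °C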
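Material: E. coli BW25113 ΔtolC::kan, tolC deletion mutant strain. Measure: percent growth inhibition. Schedule: 37 °C, 20 h exposure. Doses: single-point testing at 10 µM. Signal: A615 absorbance measurement. Buffer or medium: kanamycin-containing LB broth (50 µg/mL).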
Her2 expr inh = inhibitors of human Her2 kinase expression; P04626; SKBR-3 HER2 protein level, AlphaScreen, 18-24 h; hits give low values; HER2 level % of control, % at 10 µM; 0.69% of 65,000 active;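 active = HER2 level under 5% of the carrier-only control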;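 note: 100% = DMSO carrier and 0% = 500 nM PU-H71 HSP90 inhibitor; lower value means stronger loss of Her2 protein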
Target sequence (P04626 whole entry, looked up): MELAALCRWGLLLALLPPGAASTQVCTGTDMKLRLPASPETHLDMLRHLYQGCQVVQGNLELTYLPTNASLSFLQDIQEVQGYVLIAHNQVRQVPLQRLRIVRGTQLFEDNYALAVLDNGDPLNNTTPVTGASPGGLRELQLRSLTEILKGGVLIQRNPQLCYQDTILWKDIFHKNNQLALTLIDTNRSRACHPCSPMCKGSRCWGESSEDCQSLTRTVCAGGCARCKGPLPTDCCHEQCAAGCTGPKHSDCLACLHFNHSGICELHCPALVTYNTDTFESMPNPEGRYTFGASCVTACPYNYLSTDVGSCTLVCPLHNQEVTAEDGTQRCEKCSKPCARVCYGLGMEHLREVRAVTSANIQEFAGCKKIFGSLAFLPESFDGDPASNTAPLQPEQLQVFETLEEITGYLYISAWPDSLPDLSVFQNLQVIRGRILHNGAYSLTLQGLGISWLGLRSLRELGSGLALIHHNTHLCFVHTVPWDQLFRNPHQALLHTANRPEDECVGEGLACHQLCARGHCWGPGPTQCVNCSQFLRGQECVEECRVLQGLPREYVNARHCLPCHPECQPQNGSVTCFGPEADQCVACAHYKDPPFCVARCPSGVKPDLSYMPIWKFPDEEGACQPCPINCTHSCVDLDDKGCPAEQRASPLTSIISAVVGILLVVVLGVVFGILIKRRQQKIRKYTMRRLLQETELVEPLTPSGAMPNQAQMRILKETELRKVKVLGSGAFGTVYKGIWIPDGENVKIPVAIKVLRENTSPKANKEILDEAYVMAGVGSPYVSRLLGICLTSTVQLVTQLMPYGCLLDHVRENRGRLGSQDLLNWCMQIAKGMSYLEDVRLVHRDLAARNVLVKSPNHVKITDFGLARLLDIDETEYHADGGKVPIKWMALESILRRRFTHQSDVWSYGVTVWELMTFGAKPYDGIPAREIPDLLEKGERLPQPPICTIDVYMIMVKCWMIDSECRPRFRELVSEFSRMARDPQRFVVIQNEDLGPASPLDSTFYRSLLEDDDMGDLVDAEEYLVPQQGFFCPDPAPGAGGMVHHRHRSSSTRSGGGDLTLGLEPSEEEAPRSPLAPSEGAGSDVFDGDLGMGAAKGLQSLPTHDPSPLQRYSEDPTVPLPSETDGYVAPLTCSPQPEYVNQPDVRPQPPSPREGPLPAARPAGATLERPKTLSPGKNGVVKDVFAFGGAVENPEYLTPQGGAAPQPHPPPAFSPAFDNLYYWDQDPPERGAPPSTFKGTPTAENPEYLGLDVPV
Starred values were filed as active, the others as inactive; . = no result shown. Cut-off read from the data, not from the text of the source, unless noted: active = inhibition above about 30%; inactive = the rest.

SMILES | PostGolgi ctrl | PostGolgi yeast | E coli WT exp | tolC growth inh | Her2 expr inh
COC(=O)C(C)N(C(=O)c1cccc(Cl)c1)c1c(C)cccc1C (configuration not stated) | 7 | -5 | -16 | . | .
Cc1ccc(C)c(S(=O)(=O)N2CCN(C(=O)Cn3c(C(F)(F)F)nc4ccccc43)CC2)c1 | 7 | 13 | -8 | . | .
Cc1cc(NC2CCCCC2)nc(-c2ccccc2O)n1 | 18 | 5 | -5 | . | .
COc1cccc(OC)c1C(=O)Nc1ccccc1N1CCCC1 | 12 | 6 | -1 | -3 | 102
CCc1nnc(NC(=O)C(C)N2C(=O)C3C4C=CC(C4)C3C2=O)s1 (configuration not stated) | -1 | 10 | 6 | -11 | 73
N#Cc1cc(N)ccc1Sc1ccc(Cl)cc1 | 53* | 9 | 32 | . | .
O=C(O)CCSc1nc(C(F)(F)F)cc(=O)n1-c1ccccc1 | 30* | -14 | 2 | . | .
Cc1ccc(/C=N/n2cnnc2)s1 | 3 | 8 | 3 | . | .
Oc1ccc(Nc2nc(-c3ccc4ccccc4c3)cs2)cc1 | 82* | 93* | 0 | . | .
Clc1ccc(OCCCc2nc(-c3cccnc3)no2)c(Cl)c1 | 34* | -3 | 9 | 95* | 98
CO/N=C(/CNC(=O)c1ccc(F)cc1)c1ccc(Cl)cc1 | 18 | 2 | -1 | . | .
CCCCN(C)S(=O)(=O)c1ccc(C(=O)Nc2nnc(CSC)o2)cc1 | 3 | -6 | 14 | 98* | 86
CCOc1ccc(/C(O)=C2\C(=O)C(=O)N(c3cc(C)on3)C2c2ccccc2OC)cc1 (configuration not stated) | 15 | 10 | -2 | 1 | -22*
COc1cc(-c2nc(Cc3ccccc3Cl)no2)cc(OC)c1OC | 14 | -4 | -1 | 67* | 96
CCN(c1ccccc1)c1ncnc2c1cnn2-c1ccccc1 | 25 | -5 | -2 | 100* | 120
C/C(=N\NC(=O)c1csc2ccccc12)c1ccc(O)cc1 | 13 | -3 | 6 | . | .
COc1ccc(/C=C/C(O)=C2/C(=O)N(C)C3(C)CC2c2ccccc2O3)cc1 (configuration not stated) | 26 | 1 | -22 | 17 | -6.0*
CCc1[nH]nc2c1C(c1ccc(Br)s1)C(C#N)=C(N)O2 (configuration not stated) | 27 | -1 | 3 | 9 | 142
Oc1c(-c2cc(-c3ccco3)[nH]n2)ccc2ccccc12 | 9 | 2 | -8 | 10 | 74
CCc1nnc(NC(=O)c2ccc(S(=O)(=O)N(CC)CC)cc2)s1 | 13 | -7 | -14 | 4 | 110
O=C(OCC#CCSc1nnc(-c2cccc3ccccc23)o1)c1ccco1 | 6 | -10 | -16 | . | .
N#CC(c1ccccc1)c1ccc2c(C(F)(F)F)cc(C(F)(F)F)nc2n1 (configuration not stated) | 51* | 5 | -1 | . | .
COC(=O)c1cc2oc(C)cc2n1CC(=O)Nc1cc(C)cc(C)c1 | 2 | -1 | -2 | 0 | 65
CCOc1ccccc1NC1=C(Cl)C(=O)N(Cc2ccccc2)C1=O | 33* | 12 | -7 | . | .
N#Cc1c(NC(=O)Cn2cnc3ccccc3c2=O)oc(-c2ccccc2)c1-c1ccccc1 | -1 | 14 | -5 | 29 | 76
SMILES | PostGolgi ctrl | PostGolgi yeast | E coli WT exp | tolC growth inh | Her2 expr inh
O=C(Nc1ccc(Br)cc1)c1cccnc1N1CCCCC1 | 32* | -3 | -5 | . | .
CC(=O)NCCc1ccc(S(=O)(=O)Nc2cccnc2)cc1 | 33* | 5 | 4 | -10 | .
COCCn1cc(C(=O)N2CCN(C)CC2)c2c3ccccc3n(C)c2c1=O | 3 | -2 | -1 | -9 | 103
COc1ccc2nc(NC(=O)CSc3nnnn3C3CCCCC3)sc2c1 | 45* | 21 | 7 | 69* | 125
COc1ccc(OC)c(NC(=O)CSc2ccc3ccccc3c2)c1 | 40* | 19 | -12 | . | .
Cc1cc(NC(=O)CN2CCCC2c2nc3ccccc3s2)no1 (configuration not stated) | 27 | -6 | -2 | 3 | 98
CCOc1cc(C)c(S(=O)(=O)Nc2ccc3cn[nH]c3c2)cc1C | 21 | 2 | 0 | . | .
CCOC(=O)CSc1cc(=O)n(C)c2cc(Cl)ccc12 | -1 | 4 | -1 | -9 | 73
Cc1ccc(S(=O)(=O)N(CC(=O)N2CCC(C(N)=O)CC2)c2cccc(C(F)(F)F)c2)cc1 | 5 | 43* | -10 | -2 | 90
CCOCCCNC(=O)c1ccc(CS(=O)(=O)Cc2cccc(C)c2)o1 | 33* | -11 | 1 | -19 | 96
CCCc1cc(-c2[nH]ncc2-c2ccc3c(c2)OCCCO3)c(O)cc1O | 19 | 10 | 15 | 100* | 10
CCOC(=O)c1c(CN2CCOCC2)n(-c2ccccc2)c2cc(Br)c(O)cc12 | 41* | 6 | -3 | . | .
Cc1cc(/C=N/n2cnnc2)c(C)n1-c1ccc(OCc2ccc(F)cc2)cc1 | 61* | -1 | 3 | 36 | 93
Cc1sc2ncnc(Sc3nnnn3-c3ccccc3)c2c1C | 29 | 12 | -6 | 19 | -14*
Cc1nn(-c2ccccc2)c2sc(C(=O)N3CCc4ccccc4C3)cc12 | 45* | -1 | -10 | 27 | 105
CCCCCCCCCC(=O)N/N=C/c1ccc(C)s1 | 33* | 8 | -2 | . | .
COC(=O)c1ccccc1NC(=O)Cn1cc(Br)cn1 | 8 | -5 | 0 | -6 | 79
COc1cc(-c2nnc(SCc3c(F)cccc3Cl)o2)cc(OC)c1OC | 20 | 1 | -13 | 41 | 91
CCOc1ccc(S(=O)(=O)Nc2cccc(Cl)c2)cc1 | . | . | . | 73* | 196
O=C(Cc1ccccc1)NCCn1ccc2ccccc21 | 27 | 9 | -2 | -2 | 64
O=C(N/C=N/OCc1ccc(Cl)cc1Cl)NOCc1c(Cl)cccc1Cl | 7 | 5 | 2 | . | .
Cc1cc(Nc2cccc(F)c2)nc(-c2ccccc2O)n1 | 15 | 6 | -6 | -15 | 113
COc1ccc(S(=O)(=O)N(C)CC(=O)Nc2ccc(C(F)(F)F)cc2)cc1Cl | 7 | -6 | -21 | . | .
COc1ccccc1-c1cc(C(F)(F)F)nc(S(C)(=O)=O)n1 | 86* | 46* | -7 | . | .
Cc1c(C(=O)N2CCN(c3ccccc3F)CC2)sc2nc(-c3ccccc3)cn12 | 35* | -3 | -8 | 51 | 109
SMILES | PostGolgi ctrl | PostGolgi yeast | E coli WT exp | tolC growth inh | Her2 expr inh
C1CCC(c2nn3c(-c4n[nH]c5c4CCC5)nnc3s2)CC1 | 5 | 10 | 9 | 39 | 91
COc1ccc(NC(=O)CSc2nnc(COc3ccccc3)n2Cc2ccco2)cc1OC | 14 | -6 | -13 | 8 | 79
N#Cc1nc(-c2ccc(OCc3ccccc3)cc2)oc1NCCCn1ccnc1 | 19 | 7 | 5 | 100* | 82
CC1=C(C(=O)OCC2CCCO2)C(c2ccncc2)C2=C(CC(C)(C)CC2=O)N1 (configuration not stated) | 1 | 18 | 0 | -14 | 137
Cc1ccc(C(=O)CNc2nc3c(c(=O)[nH]c(=O)n3C)n2Cc2ccccc2)cc1 | 6 | 4 | -10 | 13 | 93
COc1cc(C(=O)N(CCCO)Cc2cc3ccc(C)c(C)c3[nH]c2=O)cc(OC)c1OC | 2 | -3 | 7 | -11 | 120
